In ChEMBL document CHEMBL5705889, “Novel mutant-selective EGFR kinase inhibitors against EGFR T790M” (Nature, 2009):
The source made the active and inactive calls. The calls are words filed in the database; no cut-off is given here.

Legend:
[1] = MRT in mouse at 1 mg/kg, iv administered as single dose; assay type: ADME, organism-based; details: in vivo
[2] = molecular target: RAC-alpha serine/threonine-protein kinase (Homo sapiens) (UniProt P31749); assay: Inhibition of AKT phosphorylation in human PC9 Gefitinib-resistant (GR) cells at 0.01 to 1 uM incubated for 16 hrs by immunoblot analysis; assay type: cell-based; details: PC9 Gefitinib-resistant (GR) cell, dose 0.01-1 µM
RAC-alpha serine/threonine-protein kinase (Homo sapiens), sequence (P31749 whole entry): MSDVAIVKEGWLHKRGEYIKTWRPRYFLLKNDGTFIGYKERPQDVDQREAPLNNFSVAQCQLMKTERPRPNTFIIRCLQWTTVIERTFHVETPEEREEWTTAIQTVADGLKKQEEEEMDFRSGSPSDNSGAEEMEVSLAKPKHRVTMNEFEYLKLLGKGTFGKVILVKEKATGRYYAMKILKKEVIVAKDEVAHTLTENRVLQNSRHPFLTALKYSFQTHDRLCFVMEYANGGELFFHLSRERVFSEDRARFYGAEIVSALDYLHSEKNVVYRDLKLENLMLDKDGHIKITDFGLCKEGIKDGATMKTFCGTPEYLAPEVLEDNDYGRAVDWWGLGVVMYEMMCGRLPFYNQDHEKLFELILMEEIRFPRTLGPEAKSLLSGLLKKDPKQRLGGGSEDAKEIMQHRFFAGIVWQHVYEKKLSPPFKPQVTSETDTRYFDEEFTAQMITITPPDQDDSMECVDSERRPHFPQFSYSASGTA

[3] = Drug concentration in mouse plasma at 1 mg/kg, iv administered as single dose and measured after 4 hrs; assay type: ADME, organism-based
BaF3 [4] = assay: cells; assay type: functional, cell-based; details: Mus musculus, BaF3, 72 h
Mus musculus [5] = assay: In vivo inhibition of AKT phosphorylation in transgenic mouse harboring EGFR del E746_A750/T790M mutant at 2.5 to 25 mg/kg administered as two doses separated by 16 hours by immunoblot analysis; assay type: functional, organism-based; details: dose 2.5-25 mg/kg
BaF3 [6] = assay: cells; assay type: functional, cell-based; details: Mus musculus, BaF3, 72 h; remark: listed apart in the source
Mus musculus [7] = assay: In vivo inhibition of EGFR phosphorylation in transgenic mouse harboring EGFR del E746_A750/T790M mutant at 2.5 to 25 mg/kg administered as two doses separated by 16 hours by immunoblot analysis; assay type: functional, organism-based; details: dose 2.5-25 mg/kg
Summary of the method: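 Transgenic mice gavaged with compound in 10% 1-methyl-2-pyrrolidinone:90% PEG-300 vehicle; phosphorylation assessed in tissue by immunoblotting per standard protocols.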

[8] = molecular target: T1, Mitogen-activated protein kinase; ERK1/ERK2 (Homo sapiens) (UniProt P27361+P28482); assay: Inhibition of ERK1/2 phosphorylation in human NCI-H1975 cells at 0.01 to 1.0 uM incubated for 16 hrs by immunoblot analysis; assay type: cell-based; details: dose 0.01-1 µM
T1 sequence (P27361 whole entry, looked up): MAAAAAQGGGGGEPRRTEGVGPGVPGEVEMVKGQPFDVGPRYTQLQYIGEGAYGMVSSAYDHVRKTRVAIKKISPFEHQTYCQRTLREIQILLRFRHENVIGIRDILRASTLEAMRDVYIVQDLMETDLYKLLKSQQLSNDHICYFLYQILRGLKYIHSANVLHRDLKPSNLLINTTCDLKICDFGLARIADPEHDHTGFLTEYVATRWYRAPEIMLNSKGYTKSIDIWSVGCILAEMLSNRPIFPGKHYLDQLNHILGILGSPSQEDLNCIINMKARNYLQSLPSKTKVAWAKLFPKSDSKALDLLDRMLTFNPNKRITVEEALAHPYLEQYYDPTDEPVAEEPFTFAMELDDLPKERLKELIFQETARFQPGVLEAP
T1 sequence (P28482 whole entry, looked up): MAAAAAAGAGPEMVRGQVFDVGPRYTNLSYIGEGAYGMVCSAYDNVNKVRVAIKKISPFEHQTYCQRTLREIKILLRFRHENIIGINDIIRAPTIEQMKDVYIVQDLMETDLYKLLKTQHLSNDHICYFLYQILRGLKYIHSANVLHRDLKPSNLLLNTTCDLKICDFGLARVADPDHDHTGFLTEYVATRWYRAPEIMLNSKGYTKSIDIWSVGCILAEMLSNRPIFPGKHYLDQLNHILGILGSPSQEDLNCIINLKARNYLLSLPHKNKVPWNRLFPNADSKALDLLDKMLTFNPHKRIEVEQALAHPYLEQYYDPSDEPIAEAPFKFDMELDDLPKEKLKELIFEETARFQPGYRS

[9] = Drug concentration in mouse plasma at 1 mg/kg, iv administered as single dose and measured after 0.08 hrs; assay type: ADME, organism-based
BaF3 [10] = assay: Prevention of EGFR T790M mutant development in mouse BaF3 cells harboring delE746_A750 mutant assessed as reduction in resistant clones with T790M mutant at 0.001 to 1 uM; assay type: functional, cell-based; details: dose 0.001-1 µM
Summary of the method: (§1)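 Ba/F3 cells with EGFR L858R or delE746_A750 mutagenized with N-ethyl-N-nitrosourea, then expanded in 100 nM or 1 μM inhibitor; resistant clones isolated and characterized for EGFR T790M.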

[11] = Drug concentration in mouse plasma at 1 mg/kg, iv administered as single dose and measured after 2 hrs; assay type: ADME, organism-based
Mus musculus [12] = assay: Invivo antitumor activity in transgenic mouse harboring EGFR del19/T790M mutant assessed as increase in fibrosis at 25 mg/kg administered via gavage for 2 weeks by H&E staining based analysis; assay type: functional, organism-based
Summary of the method: (§2)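 EGFR-TL (L858R/T790M) or exon19 deletion-T790M (TD) inducible bitransgenic mice dosed by oral gavage daily at 25 mg/kg; vehicle 10% 1-methyl-2-pyrrolidinone:90% PEG-300. Tumors followed by MRI; lung histology by standard protocols.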

BaF3 [13] = assay: cells; assay type: functional, cell-based; details: Mus musculus, BaF3, 72 h; remark: listed apart in the source
[14] = Drug concentration in mouse plasma at 10 mg/kg, po administered as single dose and measured after 6 hrs; assay type: ADME, organism-based
[15] = Half-life in mouse at 10 mg/kg, po administered as single dose; assay type: ADME, organism-based; details: in vivo
[16] = Drug concentration in mouse plasma at 10 mg/kg, po administered as single dose and measured after 24 hrs; assay type: ADME, organism-based
Mus musculus [17] = assay: In vivo antitumor activity in transgenic mouse harboring EGFR L858R/T790M mutant assessed as tumor regression at 25 mg/kg, administered via gavage for 2 weeks; assay type: functional, organism-based
Summary of the method: (§3)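 Inducible bitransgenic mice carrying EGFR T790M/L858R or exon19 deletion-T790M were dosed by daily gavage at 25mg/kg. The vehicle was 10% 1-methyl-2-pyrrolidinone:90% PEG-300, and the control group received vehicle alone. Tumor response was followed by MRI scanning.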

[18] = molecular target: T1, Mitogen-activated protein kinase; ERK1/ERK2 (Homo sapiens); assay: Inhibition of ERK1/2 phosphorylation in human PC9 Gefitinib-resistant (GR) cells at 0.01 to 1 uM incubated for 16 hrs by immunoblot analysis; assay type: cell-based; details: PC9 Gefitinib-resistant (GR) cell, dose 0.01-1 µM
[19] = molecular target: T2, Epidermal growth factor receptor (Homo sapiens, UniProt P00533); assay: Inhibition of EGFR phosphorylation in human PC9 Gefitinib-resistant (GR) cells at 0.01 to 1 uM incubated for 16 hrs by immunoblot analysis; assay type: cell-based; details: PC9 Gefitinib-resistant (GR) cell, dose 0.01-1 µM
T2 sequence (P00533 whole entry): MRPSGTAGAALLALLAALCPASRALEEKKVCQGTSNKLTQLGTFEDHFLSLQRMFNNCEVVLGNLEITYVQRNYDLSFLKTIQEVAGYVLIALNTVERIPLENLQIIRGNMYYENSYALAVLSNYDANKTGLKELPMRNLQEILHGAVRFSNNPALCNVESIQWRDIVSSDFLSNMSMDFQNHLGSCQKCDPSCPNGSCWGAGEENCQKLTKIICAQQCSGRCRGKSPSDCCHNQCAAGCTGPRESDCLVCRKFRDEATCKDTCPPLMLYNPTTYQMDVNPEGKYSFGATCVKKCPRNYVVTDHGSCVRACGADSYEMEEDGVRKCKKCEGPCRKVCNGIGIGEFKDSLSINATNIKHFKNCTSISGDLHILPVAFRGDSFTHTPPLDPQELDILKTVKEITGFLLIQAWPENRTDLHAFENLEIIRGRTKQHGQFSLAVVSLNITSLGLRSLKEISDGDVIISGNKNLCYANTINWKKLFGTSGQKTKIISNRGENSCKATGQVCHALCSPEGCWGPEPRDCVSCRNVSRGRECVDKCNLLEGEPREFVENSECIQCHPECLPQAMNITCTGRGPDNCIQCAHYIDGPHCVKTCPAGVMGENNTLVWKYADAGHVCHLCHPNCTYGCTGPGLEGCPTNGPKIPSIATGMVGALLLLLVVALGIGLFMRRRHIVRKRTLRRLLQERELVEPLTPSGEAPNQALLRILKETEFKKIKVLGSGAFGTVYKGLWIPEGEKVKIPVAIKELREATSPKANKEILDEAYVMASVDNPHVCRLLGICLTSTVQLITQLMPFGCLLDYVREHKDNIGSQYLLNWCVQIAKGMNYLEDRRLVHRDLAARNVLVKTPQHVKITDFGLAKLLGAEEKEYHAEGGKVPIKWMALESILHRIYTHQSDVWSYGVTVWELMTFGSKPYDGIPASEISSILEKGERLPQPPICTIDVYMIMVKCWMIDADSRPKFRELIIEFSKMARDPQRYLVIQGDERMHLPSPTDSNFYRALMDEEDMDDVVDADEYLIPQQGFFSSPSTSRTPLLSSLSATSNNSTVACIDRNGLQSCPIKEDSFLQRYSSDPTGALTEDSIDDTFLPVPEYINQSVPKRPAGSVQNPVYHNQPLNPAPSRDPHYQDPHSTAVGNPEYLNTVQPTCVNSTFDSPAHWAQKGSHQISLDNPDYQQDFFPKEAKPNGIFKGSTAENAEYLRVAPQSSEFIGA

BaF3 [20] = assay: cells; assay type: functional, cell-based; details: Mus musculus, BaF3, 72 h; remark: listed apart in the source
[21] = molecular target: T2, Epidermal growth factor receptor; assay: Inhibition of EGFR phosphorylation in human NCI-H1975 cells at 0.01 to 1 uM incubated for 16 hrs by immunoblot analysis; assay type: cell-based; details: dose 0.01-1 µM
[22] = Cmax in mouse at 10 mg/kg, po administered as single dose; assay type: ADME, organism-based; details: in vivo
[23] = Drug concentration in mouse plasma at 10 mg/kg, po administered as single dose and measured after 8 hrs; assay type: ADME, organism-based
[24] = Drug concentration in mouse plasma at 10 mg/kg, po administered as single dose and measured after 0.5 hrs; assay type: ADME, organism-based
cells = assay type: functional, cell-based; details: Homo sapiens, NCI-H1819, 72 h
Mus musculus [25] = assay: In vivo antitumor activity in transgenic mouse harboring EGFR Del19/T790M mutant assessed as tumor regression at 25 mg/kg, administered via gavage for 2 weeks; assay type: functional, organism-based; summary of the method: as §3
[26] = molecular target: Tyrosine-protein kinase Tec (Homo sapiens) (UniProt P42680); assay: Inhibition of TEC (unknown origin)
Tyrosine-protein kinase Tec (Homo sapiens), sequence (P42680 whole entry, looked up): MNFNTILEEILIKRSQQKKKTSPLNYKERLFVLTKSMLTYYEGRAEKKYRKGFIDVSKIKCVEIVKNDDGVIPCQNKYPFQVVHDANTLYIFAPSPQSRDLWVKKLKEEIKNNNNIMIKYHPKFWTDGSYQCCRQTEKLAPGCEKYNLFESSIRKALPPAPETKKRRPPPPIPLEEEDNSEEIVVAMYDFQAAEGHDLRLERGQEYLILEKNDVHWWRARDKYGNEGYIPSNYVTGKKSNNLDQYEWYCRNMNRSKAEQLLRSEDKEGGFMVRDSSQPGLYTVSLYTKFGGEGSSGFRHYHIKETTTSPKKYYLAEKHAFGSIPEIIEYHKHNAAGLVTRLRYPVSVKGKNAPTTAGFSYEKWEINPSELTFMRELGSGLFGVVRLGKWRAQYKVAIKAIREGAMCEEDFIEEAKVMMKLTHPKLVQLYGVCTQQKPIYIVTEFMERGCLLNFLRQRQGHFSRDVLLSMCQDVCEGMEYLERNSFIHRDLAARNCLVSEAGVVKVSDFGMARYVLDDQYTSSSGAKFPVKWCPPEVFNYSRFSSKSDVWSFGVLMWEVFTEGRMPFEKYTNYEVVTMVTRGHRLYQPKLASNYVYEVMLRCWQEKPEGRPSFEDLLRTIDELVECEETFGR

[27] = molecular target: ALK tyrosine kinase receptor (Homo sapiens, UniProt Q9UM73); assay: Binding affinity of ALK (unknown origin) assessed as dissociation constant
[28] = Clearance in mouse at 1 mg/kg, iv administered as single dose; assay type: ADME, organism-based; details: in vivo
[29] = Drug concentration in mouse plasma at 10 mg/kg, po administered as single dose and measured after 1 hrs; assay type: ADME, organism-based
[30] = MRT in mouse at 10 mg/kg, po administered as single dose; assay type: ADME, organism-based; details: in vivo
Mus musculus [31] = assay: Invivo antitumor activity in transgenic mouse harboring EGFR L858R/T790M mutant assessed as reduction in nodule remnants in tumor at 25 mg/kg administered via gavage for 2 weeks by H&E staining based analysis; assay type: functional, organism-based; summary of the method: as §2
PC-9 = assay: Prevention of EGFR T790M mutant development in human PC-9 cells harboring delE746_A750 mutant assessed as reduction in resistant cells with T790M mutant at 1 uM; assay type: functional, cell-based
BaF3 [32] = assay: Prevention of EGFR T790M mutant development in mouse BaF3 cells harboring L858R mutant assessed as reduction in resistant clones with T790M mutant at 0.001 to 1 uM; assay type: functional, cell-based; details: dose 0.001-1 µM; summary of the method: as §1
[33] = molecular target: NUAK family SNF1-like kinase 1 (Homo sapiens, UniProt O60285); assay: Binding affinity to ARK5 (unknown origin) assessed as dissociation constant
NUAK family SNF1-like kinase 1, sequence (O60285 whole entry): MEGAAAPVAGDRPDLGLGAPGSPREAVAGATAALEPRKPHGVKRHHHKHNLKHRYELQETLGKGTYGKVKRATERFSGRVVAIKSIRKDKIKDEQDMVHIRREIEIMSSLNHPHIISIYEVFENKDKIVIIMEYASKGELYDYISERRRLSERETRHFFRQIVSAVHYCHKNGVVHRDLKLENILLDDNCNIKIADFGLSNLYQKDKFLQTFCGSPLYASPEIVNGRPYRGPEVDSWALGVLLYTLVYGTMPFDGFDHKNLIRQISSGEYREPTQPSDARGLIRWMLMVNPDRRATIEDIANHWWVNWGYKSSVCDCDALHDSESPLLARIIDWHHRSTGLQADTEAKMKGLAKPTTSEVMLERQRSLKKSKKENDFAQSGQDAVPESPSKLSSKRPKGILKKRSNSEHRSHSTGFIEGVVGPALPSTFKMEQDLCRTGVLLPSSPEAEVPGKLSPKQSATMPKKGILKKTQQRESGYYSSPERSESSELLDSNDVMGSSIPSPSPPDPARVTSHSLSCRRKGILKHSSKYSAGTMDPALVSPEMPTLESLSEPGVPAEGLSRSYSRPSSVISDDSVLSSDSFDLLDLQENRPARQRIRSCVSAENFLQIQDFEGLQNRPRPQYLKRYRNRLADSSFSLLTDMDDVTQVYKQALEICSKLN

BaF3 [34] = assay: cells; assay type: functional, cell-based; details: Mus musculus, BaF3, 72 h; remark: listed apart in the source
Mus musculus [35] = assay: Invivo antitumor activity in transgenic mouse harboring EGFR L858R/T790M mutant assessed as increase in fibrosis at 25 mg/kg administered via gavage for 2 weeks by H&E staining based analysis; assay type: functional, organism-based; summary of the method: as §2

MRT [1]: 1.51 h | inhibition [2]: Active | concentration at 4 h [3]: 49.1 ng/mL | IC50 (BaF3 [4]): 3 nM | IC50 (BaF3 [6]): > 3300 nM | inhibition [8]: Active | concentration at 0.08 h [9]: 1130 ng/mL | concentration at 2 h [11]: 80.4 ng/mL | IC50 (BaF3 [13]): > 3300 nM | concentration at 6 h [14]: 140 ng/mL | half-life [15]: 2.46 h | concentration at 24 h [16]: 0.82 ng/mL | inhibition [18]: Active | inhibition [19]: Active | IC50 (BaF3 [20]): 619 nM | inhibition [21]: Active | Cmax [22]: 429 ng/mL | concentration at 8 h [23]: 59.2 ng/mL | concentration at 0.5 h [24]: 397 ng/mL | IC50 (cells): 924 nM | inhibition [26]: Active | Kd [27]: 300 nM | clearance [28]: 17.1 mL/min/kg | concentration at 1 h [29]: 340 ng/mL | MRT [30]: 3.98 h | Kd [33]: 91 nM | IC50 (BaF3 [34]): 1860 nM
SMILES: C=CC(=O)Nc1cccc(Oc2nc(Nc3ccc(N4CCN(C)CC4)cc3OC)ncc2Cl)c1
inhibition (Mus musculus [5]): Active | inhibition (Mus musculus [7]): Active | Activity (BaF3 [10]): Active | Activity (Mus musculus [12]): Active | Activity (Mus musculus [17]): Active | Activity (Mus musculus [25]): Active | Activity (Mus musculus [31]): Active | Activity (PC-9): Active | Activity (BaF3 [32]): Active | Activity (Mus musculus [35]): Active
